Columns and labels:
[1] = molecular target: Dual specificity tyrosine-phosphorylation-regulated kinase 1A (Homo sapiens) (UniProt Q13627); experiment: Inhibition of full length recombinant GST-tagged human DYRK1A expressed in baculovirus expression system at 1 uM by FRET assay relative to control
[2] = molecular target: Casein kinase I isoform gamma-1 (Homo sapiens) (UniProt Q9HCP0); experiment: Inhibition of CK1gamma1 (unknown origin) at 1 uM by FRET assay relative to control
[3] = molecular target: Casein kinase I isoform epsilon (Homo sapiens) (UniProt P49674); experiment: Inhibition of CK1epsilon1 (unknown origin) at 1 uM by FRET assay relative to control
[4] = molecular target: Serine/threonine-protein kinase BRSK1 (Homo sapiens) (UniProt Q8TDC3); experiment: Inhibition of recombinant full length GST-tagged human BrSK1 expressed in baculovirus expression system at 1 uM by FRET assay relative to control
Procedure, shortened: (§1)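 Single-concentration screen at 1 μM in Life Technologies SelectScreen, across a 220-kinase panel. Z′-LYTE format measures phosphorylation of a labeled peptide by FRET. Results are reported as percent inhibition.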

[5] = molecular target: Interleukin-1 receptor-associated kinase 4 (Homo sapiens) (UniProt Q9NWZ3); experiment: Inhibition of recombinant full length His-tagged human IRAK4 expressed in baculovirus expression system at 1 uM by FRET relative to control
[6] = molecular target: Homeodomain-interacting protein kinase 1 (Homo sapiens) (UniProt Q86Z02); experiment: Inhibition of recombinant GST-tagged human HIPK1 catalytic domain expressed in baculovirus expression system at 1 uM by FRET relative to control
Procedure, shortened: (§2)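 Single-point screen at 1 μM compound in a 220-kinase panel run by Life Technologies (SelectScreen). Z′-LYTE format: phosphorylation of a labeled peptide substrate read by FRET. Values are reported as percent inhibition.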

[7] = molecular target: Vascular endothelial growth factor receptor 1 (Homo sapiens) (UniProt P17948); experiment: Inhibition of recombinant GST-tagged human FLT1 cytoplasmic domain expressed in baculovirus expression system at 1 uM by FRET assay relative to control; procedure, shortened: as §2
[8] = molecular target: Receptor tyrosine-protein kinase erbB-2 (Homo sapiens) (UniProt P04626); experiment: Inhibition of recombinant His-tagged human ErbB2 cytoplasmic domain expressed in baculovirus expression system at 1 uM by FRET assay relative to control; procedure, shortened: as §2
[9] = molecular target: Ephrin type-A receptor 8 (Homo sapiens) (UniProt P29322); experiment: Inhibition of recombinant GST-tagged human EphA8 cytoplasmic domain expressed in baculovirus expression system at 1 uM by FRET assay relative to control; procedure, shortened: as §2
Ephrin type-A receptor 7 = Ephrin type-A receptor 7 (Homo sapiens, UniProt Q15375); experiment: Inhibition of recombinant GST-tagged human EphA7 cytoplasmic domain expressed in baculovirus expression system at 1 uM by FRET assay relative to control; procedure, shortened: as §2
Chain of Ephrin type-A receptor 7 (Q15375 28-998 limits assumed): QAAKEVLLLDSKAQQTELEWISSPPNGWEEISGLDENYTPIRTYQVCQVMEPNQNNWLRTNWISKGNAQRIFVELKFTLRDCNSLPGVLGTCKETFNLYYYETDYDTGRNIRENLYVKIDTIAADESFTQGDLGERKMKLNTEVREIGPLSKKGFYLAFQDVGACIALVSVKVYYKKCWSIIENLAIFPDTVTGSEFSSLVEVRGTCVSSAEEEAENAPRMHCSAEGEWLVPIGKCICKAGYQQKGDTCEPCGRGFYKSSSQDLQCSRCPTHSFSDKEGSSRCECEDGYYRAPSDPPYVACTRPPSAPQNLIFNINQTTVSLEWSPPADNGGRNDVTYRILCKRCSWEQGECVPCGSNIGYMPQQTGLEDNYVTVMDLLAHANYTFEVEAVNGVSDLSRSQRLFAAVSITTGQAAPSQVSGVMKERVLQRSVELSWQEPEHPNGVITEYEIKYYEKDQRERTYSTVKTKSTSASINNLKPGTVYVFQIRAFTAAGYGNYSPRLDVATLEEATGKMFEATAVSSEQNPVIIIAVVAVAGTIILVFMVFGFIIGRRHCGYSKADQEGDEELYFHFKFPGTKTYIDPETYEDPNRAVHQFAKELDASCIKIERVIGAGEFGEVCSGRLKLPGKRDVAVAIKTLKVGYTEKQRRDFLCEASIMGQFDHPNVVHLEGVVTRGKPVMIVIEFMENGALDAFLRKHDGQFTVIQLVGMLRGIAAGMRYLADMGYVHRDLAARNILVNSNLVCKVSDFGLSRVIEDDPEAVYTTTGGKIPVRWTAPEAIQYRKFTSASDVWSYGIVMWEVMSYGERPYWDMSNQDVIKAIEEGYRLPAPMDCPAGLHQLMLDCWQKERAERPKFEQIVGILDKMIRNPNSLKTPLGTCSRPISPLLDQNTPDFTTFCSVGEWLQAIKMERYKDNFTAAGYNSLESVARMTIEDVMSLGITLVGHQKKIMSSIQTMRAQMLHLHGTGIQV

[10] = test system: Epidermal growth factor receptor (Homo sapiens), P00533 [L858R,T790M]; experiment: Inhibition of recombinant GST-tagged human EGFR cytoplasmic domain (668 to 1210 residues) T790M/L858R double mutant expressed in baculovirus expression system at 1 uM by FRET assay relative to control
Procedure, shortened: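 Part of a 220-kinase panel run at a single concentration of 1 μM. Z′-LYTE format: phosphorylation of a labelled peptide read by FRET. Values reported as percent inhibition.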

[11] = molecular target: Protein kinase C alpha type (Homo sapiens) (UniProt P17252); experiment: Inhibition of recombinant full length human PKCalpha expressed in baculovirus expression system at 1 uM by FRET assay relative to control
[12] = molecular target: Serine/threonine-protein kinase Nek1 (Homo sapiens) (UniProt Q96PY6); experiment: Inhibition of recombinant full length GST-tagged human NEK1 expressed in baculovirus expression system at 1 uM by FRET assay relative to control; procedure, shortened: as §1
Chain of Serine/threonine-protein kinase Nek1 (Homo sapiens) (Q96PY6 whole entry, the tested form may be a part): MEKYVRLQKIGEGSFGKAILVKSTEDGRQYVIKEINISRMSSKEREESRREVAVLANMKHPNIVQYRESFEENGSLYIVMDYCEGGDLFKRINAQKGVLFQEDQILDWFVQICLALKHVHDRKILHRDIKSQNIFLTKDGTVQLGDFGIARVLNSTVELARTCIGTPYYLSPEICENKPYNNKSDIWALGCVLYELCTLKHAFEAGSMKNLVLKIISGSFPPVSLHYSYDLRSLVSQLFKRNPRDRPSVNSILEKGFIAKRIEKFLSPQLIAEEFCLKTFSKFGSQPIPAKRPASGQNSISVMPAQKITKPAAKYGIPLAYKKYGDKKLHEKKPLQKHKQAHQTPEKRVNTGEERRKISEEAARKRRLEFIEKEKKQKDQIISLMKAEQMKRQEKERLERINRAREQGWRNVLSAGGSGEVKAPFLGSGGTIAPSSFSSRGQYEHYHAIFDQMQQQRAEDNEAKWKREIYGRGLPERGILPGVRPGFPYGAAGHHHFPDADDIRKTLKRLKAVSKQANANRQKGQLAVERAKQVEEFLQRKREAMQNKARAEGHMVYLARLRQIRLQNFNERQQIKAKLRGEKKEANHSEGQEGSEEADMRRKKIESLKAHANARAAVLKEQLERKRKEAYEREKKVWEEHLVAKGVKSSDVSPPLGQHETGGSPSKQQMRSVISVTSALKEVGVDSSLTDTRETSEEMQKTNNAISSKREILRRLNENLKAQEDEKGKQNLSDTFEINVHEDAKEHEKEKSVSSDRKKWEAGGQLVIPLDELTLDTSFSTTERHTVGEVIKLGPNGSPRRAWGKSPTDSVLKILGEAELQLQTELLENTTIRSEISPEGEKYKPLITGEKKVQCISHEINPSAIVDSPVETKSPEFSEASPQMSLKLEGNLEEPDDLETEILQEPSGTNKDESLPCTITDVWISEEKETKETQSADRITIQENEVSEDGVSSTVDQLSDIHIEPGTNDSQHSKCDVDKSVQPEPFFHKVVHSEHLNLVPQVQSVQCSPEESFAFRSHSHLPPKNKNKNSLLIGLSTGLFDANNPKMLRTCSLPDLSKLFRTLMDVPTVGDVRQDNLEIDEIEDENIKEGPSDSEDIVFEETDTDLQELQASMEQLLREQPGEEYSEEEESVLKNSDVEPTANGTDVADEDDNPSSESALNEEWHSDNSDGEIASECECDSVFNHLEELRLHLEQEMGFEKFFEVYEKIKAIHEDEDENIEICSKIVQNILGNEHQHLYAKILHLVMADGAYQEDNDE

[13] = molecular target: Serine/threonine-protein kinase mTOR (Homo sapiens) (UniProt P42345); experiment: Inhibition of recombinant GST-tagged human mTOR catalytic domain (1360 to 2549 residues) expressed in baculovirus expression system at 1 uM by FRET assay relative to control; procedure, shortened: as §2
[14] = molecular target: Serine/threonine-protein kinase 3 (Homo sapiens) (UniProt Q13188); experiment: Inhibition of recombinant full length GST-tagged human MST2 expressed in baculovirus at 1 uM by FRET assay relative to control; procedure, shortened: as §1
[15] = molecular target: Mitogen-activated protein kinase kinase kinase 20 (Homo sapiens) (UniProt Q9NYL2); experiment: Inhibition of recombinant N-terminal full length GST-tagged human ZAK expressed in baculovirus expression system at 1 uM by FRET assay relative to control; procedure, shortened: as §1
Chain of Mitogen-activated protein kinase kinase kinase 20 (Homo sapiens) (Q9NYL2 2-800 limits assumed): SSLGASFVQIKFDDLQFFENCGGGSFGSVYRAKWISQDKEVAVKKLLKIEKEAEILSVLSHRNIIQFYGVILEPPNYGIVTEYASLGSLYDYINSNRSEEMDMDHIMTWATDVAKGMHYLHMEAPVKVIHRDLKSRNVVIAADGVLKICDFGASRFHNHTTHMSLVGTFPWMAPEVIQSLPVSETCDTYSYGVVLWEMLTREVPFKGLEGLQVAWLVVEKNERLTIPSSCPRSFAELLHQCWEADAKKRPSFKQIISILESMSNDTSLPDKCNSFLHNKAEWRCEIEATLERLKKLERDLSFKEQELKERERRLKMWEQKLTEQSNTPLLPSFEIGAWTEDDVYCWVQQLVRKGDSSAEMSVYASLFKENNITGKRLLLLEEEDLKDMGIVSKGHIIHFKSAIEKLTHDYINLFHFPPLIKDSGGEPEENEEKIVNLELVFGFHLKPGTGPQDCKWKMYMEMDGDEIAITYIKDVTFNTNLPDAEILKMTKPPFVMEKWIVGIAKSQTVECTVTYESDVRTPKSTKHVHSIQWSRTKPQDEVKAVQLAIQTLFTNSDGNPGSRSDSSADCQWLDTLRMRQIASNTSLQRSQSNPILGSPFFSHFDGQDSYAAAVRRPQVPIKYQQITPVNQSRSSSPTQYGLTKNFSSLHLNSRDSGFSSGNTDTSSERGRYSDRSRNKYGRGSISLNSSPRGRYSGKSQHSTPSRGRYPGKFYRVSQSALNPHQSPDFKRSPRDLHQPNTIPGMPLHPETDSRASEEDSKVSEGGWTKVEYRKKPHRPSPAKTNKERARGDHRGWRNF

[16] = molecular target: Tyrosine-protein kinase Yes (Homo sapiens) (UniProt P07947); experiment: Inhibition of recombinant full length GST-tagged human Yes expressed in baculovirus expression system at 1 uM by FRET assay relative to control
Chain of Tyrosine-protein kinase Yes (Homo sapiens) (P07947 2-543 limits assumed): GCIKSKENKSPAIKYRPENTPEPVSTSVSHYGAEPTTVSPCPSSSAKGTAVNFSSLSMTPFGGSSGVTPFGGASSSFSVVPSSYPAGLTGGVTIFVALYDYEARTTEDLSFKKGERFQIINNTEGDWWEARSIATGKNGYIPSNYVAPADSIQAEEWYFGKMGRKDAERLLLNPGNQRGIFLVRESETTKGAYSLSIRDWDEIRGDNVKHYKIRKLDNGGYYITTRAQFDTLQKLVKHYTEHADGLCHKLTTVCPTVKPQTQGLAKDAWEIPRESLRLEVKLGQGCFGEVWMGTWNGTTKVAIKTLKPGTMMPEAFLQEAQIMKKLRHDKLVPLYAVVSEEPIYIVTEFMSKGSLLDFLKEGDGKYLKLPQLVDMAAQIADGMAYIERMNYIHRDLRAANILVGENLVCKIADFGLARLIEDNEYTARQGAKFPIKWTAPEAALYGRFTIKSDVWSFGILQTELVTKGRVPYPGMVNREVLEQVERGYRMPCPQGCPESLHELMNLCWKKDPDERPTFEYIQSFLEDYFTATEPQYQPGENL

[17] = molecular target: High affinity nerve growth factor receptor (Homo sapiens, UniProt P04629); experiment: Inhibition of recombinant His-tagged human TrkA cytoplasmic domain (441 to 796 residues) expressed in baculovirus expression system at 1 uM by FRET assay relative to control; procedure, shortened: as §1
Chain of High affinity nerve growth factor receptor (P04629 33-796 limits assumed): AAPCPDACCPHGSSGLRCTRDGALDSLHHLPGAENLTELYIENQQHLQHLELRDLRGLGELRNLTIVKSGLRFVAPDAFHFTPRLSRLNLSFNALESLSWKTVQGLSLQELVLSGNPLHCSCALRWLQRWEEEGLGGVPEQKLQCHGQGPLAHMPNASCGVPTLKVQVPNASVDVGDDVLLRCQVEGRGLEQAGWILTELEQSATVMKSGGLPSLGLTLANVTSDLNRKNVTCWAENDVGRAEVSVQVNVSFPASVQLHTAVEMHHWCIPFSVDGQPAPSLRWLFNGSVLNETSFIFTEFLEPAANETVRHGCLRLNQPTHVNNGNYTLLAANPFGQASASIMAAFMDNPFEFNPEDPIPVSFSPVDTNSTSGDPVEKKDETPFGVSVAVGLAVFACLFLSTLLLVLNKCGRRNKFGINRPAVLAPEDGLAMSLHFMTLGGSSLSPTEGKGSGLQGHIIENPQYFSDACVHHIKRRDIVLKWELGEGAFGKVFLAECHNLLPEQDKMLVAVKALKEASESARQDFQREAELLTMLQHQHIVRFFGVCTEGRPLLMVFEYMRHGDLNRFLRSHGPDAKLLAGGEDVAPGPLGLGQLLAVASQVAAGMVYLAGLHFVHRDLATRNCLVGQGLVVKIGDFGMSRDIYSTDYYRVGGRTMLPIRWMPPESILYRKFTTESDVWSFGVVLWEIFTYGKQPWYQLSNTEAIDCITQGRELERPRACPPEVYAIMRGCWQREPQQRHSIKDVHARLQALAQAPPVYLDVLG

[18] = molecular target: Activated CDC42 kinase 1 (Homo sapiens) (UniProt Q07912); experiment: Inhibition of recombinant GST-tagged human TNK2 catalytic/cytoplasmic domain (110 to 476 residues) expressed in baculovirus expression system at 1 uM by FRET assay relative to control; procedure, shortened: as §2
TAK1/TAB1 (Homo sapiens) = TAK1/TAB1 (Homo sapiens) (UniProt Q15750+O43318); experiment: Inhibition of recombinant full length His-tagged human TAK1-TAB1 (437 to 504 residues) expressed in baculovirus expression system at 1 uM by FRET assay relative to control
[19] = molecular target: Macrophage-stimulating protein receptor (Homo sapiens) (UniProt Q04912); experiment: Inhibition of recombinant GST-tagged human Ron cytoplasmic domain ([…] to 1400 residues) expressed in baculovirus expression system at 1 uM by FRET assay relative to control; procedure, shortened: as §2
[20] = molecular target: Proto-oncogene tyrosine-protein kinase receptor Ret (Homo sapiens) (UniProt P07949); experiment: Inhibition of recombinant N-terminal GST-tagged human Ret cytoplasmic domain (658 to 1114 residues) expressed in baculovirus expression system at 1 uM by FRET assay relative to control; procedure, shortened: as §1
[21] = molecular target: Adenosine receptor A2a (Homo sapiens) (UniProt P29274); experiment: Binding affinity to recombinant human A2A adenosine receptor at 10 uM relative to control
Chain of Adenosine receptor A2a (Homo sapiens) (P29274 whole entry): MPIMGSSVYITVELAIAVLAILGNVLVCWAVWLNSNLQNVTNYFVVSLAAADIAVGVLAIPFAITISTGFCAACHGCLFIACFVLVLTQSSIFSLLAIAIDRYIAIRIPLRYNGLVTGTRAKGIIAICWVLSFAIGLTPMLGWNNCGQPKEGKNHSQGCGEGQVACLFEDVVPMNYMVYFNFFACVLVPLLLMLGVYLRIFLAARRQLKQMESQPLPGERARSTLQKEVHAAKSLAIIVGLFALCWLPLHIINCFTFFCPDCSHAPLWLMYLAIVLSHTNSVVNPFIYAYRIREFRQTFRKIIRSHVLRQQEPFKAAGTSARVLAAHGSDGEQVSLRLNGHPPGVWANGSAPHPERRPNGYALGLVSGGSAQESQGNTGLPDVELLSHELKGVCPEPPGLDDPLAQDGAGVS
Procedure, shortened: (§3)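 Broad radioligand-binding and enzyme screening panel covering 42 targets (biogenic amine and neuropeptide receptors, ion channels, neurotransmitter transporters, acetylcholinesterase). Single test concentration of 10 μM. Results expressed as binding relative to control, with a hit defined as >50% of control.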

[22] = molecular target: Opioid receptors; mu/kappa/delta (Homo sapiens) (UniProt P41145+P41143+P35372); experiment: Binding affinity to opiod receptor (unknown origin) receptor at 10 uM relative to control; assay type: protein assay; procedure, shortened: as §3
Homo sapiens [23] = species: Homo sapiens; experiment: Binding affinity to PDE rolipram binding site (unknown origin) receptor at 10 uM relative to control; procedure, shortened: as §3
[24] = molecular target: 5-hydroxytryptamine receptor 1B (Homo sapiens) (UniProt P28222); experiment: Binding affinity to 5HT1B receptor (unknown origin) receptor at 10 uM relative to control; procedure, shortened: as §3
Homo sapiens [25] = species: Homo sapiens; experiment: Binding affinity to L-type calcium channel verapamil/phenylalkylamine binding site (unknown origin) receptor at 10 uM relative to control; procedure, shortened: as §3

| Compound | inhibition [1] [%] | inhibition [2] [%] | inhibition [3] [%] | inhibition [4] [%] | inhibition [5] [%] | inhibition [6] [%] | inhibition [7] [%] | inhibition [8] [%] | inhibition [9] [%] | inhibition (Ephrin type-A receptor 7) [%] | inhibition [10] [%] | inhibition [11] [%] | inhibition [12] [%] | inhibition [13] [%] | inhibition [14] [%] | inhibition [15] [%] | inhibition [16] [%] | inhibition [17] [%] | inhibition [18] [%] | inhibition (TAK1/TAB1 (Homo sapiens)) [%] | also measured |
| --- | --- | --- | --- | --- | --- | --- | --- | --- | --- | --- | --- | --- | --- | --- | --- | --- | --- | --- | --- | --- | --- |
| CC(C)n1nc(-c2cnc(N)c(OC(F)(F)F)c2)cc1[C@H]1[C@@H]2CN(C3COC3)C[C@@H]21 | 7 | 8.4 | 1.5 | 5.8 | -1.3 | 8.6 | 4.8 | -0.8 | 8.7 | 39 | 9.8 | 30.3 | 5.7 | 7.9 | 10.1 | 2.5 | 15.8 | 67.1 | 1.3 | 35.6 | inhibition [19]: 5.9%; inhibition [20]: 9.1%; Activity [21]: > 50%; Activity [22]: > 50%; Activity (Homo sapiens [23]): > 50%; Activity [24]: > 50%; Activity (Homo sapiens [25]): > 50% |
| Nc1ncc(-c2cc([C@H]3[C@@H]4CN(C5COC5)C[C@@H]43)n(CC3CC3)n2)cc1C(F)(F)F | 3.9 | 2 | 9.5 | -0.3 | 5.3 | 3.8 | -0.6 | -5.4 | 18.6 | 51.4 | 8.2 | 22.4 | 3.6 | -0.8 | 0 | 1.4 | 29.8 | 56.1 | 0.3 | 42.1 | inhibition [19]: 0.6%; inhibition [20]: 17.7%; Activity [21]: > 50%; Activity [22]: > 50%; Activity (Homo sapiens [23]): > 50%; Activity [24]: > 50%; Activity (Homo sapiens [25]): > 50% |
